pIC50: −log10 of the molar value.
Columns and labels:
[1] = Nitric oxide release in PBS at pH 7.4 in 37 degC after 1.5 hrs; type: functional; design: concentration or dose not given beside the values
Summary of the method: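 Test compound at 1.0 · 10^-2 mM in phosphate buffer pH 7.4, incubated 37 °C for 1.5 h. Nitrite was quantified by Griess reaction. % NO released is relative to a theoretical maximum of 2 mol NO/mol for diazeniumdiolates, 1 mol/mol for nitrooxyethyl esters and 3 mol/mol for glycerol trinitrate. Mean of 3 measurements.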

[2] = target: T1, Prostaglandin G/H synthase 1 (Ovis aries, UniProt P05979); test: Inhibition of ovine COX1 by enzyme immunoassay
T1 sequence (P05979 whole entry): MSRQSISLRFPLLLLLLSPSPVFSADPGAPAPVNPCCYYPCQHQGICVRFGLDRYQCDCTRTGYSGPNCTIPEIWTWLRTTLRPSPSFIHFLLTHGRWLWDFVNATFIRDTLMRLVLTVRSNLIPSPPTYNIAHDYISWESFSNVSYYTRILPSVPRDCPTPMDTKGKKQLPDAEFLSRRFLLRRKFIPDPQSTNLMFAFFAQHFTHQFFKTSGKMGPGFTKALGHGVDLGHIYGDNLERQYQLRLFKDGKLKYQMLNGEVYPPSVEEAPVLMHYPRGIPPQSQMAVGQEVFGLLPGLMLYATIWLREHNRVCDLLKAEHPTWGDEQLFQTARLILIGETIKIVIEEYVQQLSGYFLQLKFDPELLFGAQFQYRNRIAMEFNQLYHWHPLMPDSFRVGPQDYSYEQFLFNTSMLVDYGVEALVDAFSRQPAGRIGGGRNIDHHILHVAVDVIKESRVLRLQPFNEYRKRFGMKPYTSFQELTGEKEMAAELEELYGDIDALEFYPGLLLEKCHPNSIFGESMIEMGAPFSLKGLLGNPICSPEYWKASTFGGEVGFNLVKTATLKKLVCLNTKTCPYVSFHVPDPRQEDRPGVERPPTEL

[3] = Nitric oxide release in PBS in presence of 5 mM L-cysteine at pH 7.4 in 37 degC after 1.5 hrs; type: functional
Summary of the method: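 Phosphate buffer pH 7.4 containing 5.0 mM L-cysteine, with test compound at 1.0 · 10^-2 mM, kept at 37 °C for 1.5 h. Nitrite was determined by Griess reaction. % NO released is relative to a theoretical maximum of 1 mol NO/mol for nitrooxyethyl esters. Mean of 3 measurements.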

Serum = test: Nitric oxide in rat serum at pH 7.4 in 37 degC after 1.5 hrs; type: ADME, cell-free; design: concentration or dose not given beside the values; details: pH 7.4, 1.5 h
Summary of the method: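 Test compound at 1.0 · 10^-2 mM in phosphate buffer pH 7.4 with 90 µL rat serum added, incubated 37 °C for 1.5 h. Nitrite measured by Griess reaction. % NO released is relative to a theoretical maximum of 2 mol NO/mol for diazeniumdiolates and 1 mol/mol for nitrooxyethyl esters. Mean of 3 measurements.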

Ovis aries = organism: Ovis aries; test: Selectivity index, ratio of IC50 for ovine COX1 to IC50 for ovine COX2
Summary of the method: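 Ovine COX-1 and COX-2 IC50s were measured by enzyme immunoassay kit. Deviation from the mean was <10%. The index is COX-1 IC50/COX-2 IC50.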

pIC50 [2] | Activity (Serum) | Ratio IC50 (Ovis aries) | Compound | Activity [1] | Activity [3]
5.21 |  |  | CS(=O)(=O)c1ccc(/C=C(/C(=O)OCCO[N+](=O)[O-])c2ccccc2)cc1 | 3% | 8.5%
 | 76.2% |  | CC(=O)OCO/N=[N+](\[O-])N(C)CCOC(=O)/C(=C/c1ccc(S(C)(=O)=O)cc1)c1ccc(Br)cc1 | 3.5% | 
6.40 |  |  | CS(=O)(=O)c1ccc(/C=C(/C(=O)O)c2ccc(F)cc2)cc1 |  | 
 | 85% |  | CN(CCO)/[N+]([O-])=N/[O-].[Na+] | 84.9% | 
 |  |  | O=[N+]([O-])OCC(CO[N+](=O)[O-])O[N+](=O)[O-] | 2.8% | 10.1%
4.50 |  |  | COc1ccc(/C(=C\c2ccc(S(C)(=O)=O)cc2)C(=O)O)cc1 |  | 
5.82 |  | 0.5 | CS(=O)(=O)c1ccc(/C=C(/C(=O)O)c2ccccc2)cc1 |  | 
 | 77.6% |  | COc1ccc(/C(=C\c2ccc(S(C)(=O)=O)cc2)C(=O)OCCN(C)/[N+]([O-])=N/OCOC(C)=O)cc1 | 3.9% | 
6.06 |  |  | CS(=O)(=O)c1ccc(/C=C(/C(=O)O)c2ccc(Br)cc2)cc1 |  | 
 | 83% |  | CC(=O)OCO/N=[N+](\[O-])N(C)CCOC(=O)/C(=C/c1ccc(S(C)(=O)=O)cc1)c1ccccc1 | 4.8% | 
 | 82.1% |  | CC(=O)OCO/N=[N+](\[O-])N(C)CCOC(=O)/C(=C/c1ccc(S(C)(=O)=O)cc1)c1ccc(F)cc1 | 3.6% | 

Compound | pIC50 [2] | Activity (Serum) | Ratio IC50 (Ovis aries) | Activity [1] | Activity [3]
COc1ccc(/C(=C\c2ccc(S(C)(=O)=O)cc2)C(=O)OCCO[N+](=O)[O-])cc1 | 5.96 |  |  | 1.4% | 9.2%
CS(=O)(=O)c1ccc(/C=C(/C(=O)OCCO[N+](=O)[O-])c2ccc(F)cc2)cc1 | 5.80 |  |  | 3.3% | 7.6%
CS(=O)(=O)c1ccc(/C=C(/C(=O)OCCO[N+](=O)[O-])c2ccc(Br)cc2)cc1 | 6.43 |  |  | 1% | 10.1%

From ChEMBL document CHEMBL1143874, “Diazen-1-ium-1,2-diolated and nitrooxyethyl nitric oxide donor ester prodrugs of anti-inflammatory (E)-2-(aryl)-3-(4-methanesulfonylphenyl)acrylic acids: synthesis, cyclooxygenase inhibition, and nitric oxide release studies” (Bioorg Med Chem, 2008)
